Measurements of several laboratories.
Protocols differ between the studies behind these lines.
Target: Tyrosine-protein kinase Lyn (LYN, Homo sapiens, UniProt P07948)

`N[C@H]1CCN(c2nccc(-c3cnn4ncccc34)n2)C1` gave a remaining binding of 99% (binding; 1 µM).
`CC1=C(C#N)C(c2ccc3c(c2)c(NC(=O)c2ccccc2C)nn3C)C(C#N)=C(C)N1` gave a remaining binding of 89% (cell-free assay; competition with immobilised ligand; 1 µM).
`COc1cnc(Nc2cccc(S(N)(=O)=O)c2)nc1N1CCN(c2ccccc2)C(=O)C1` has a remaining binding of 100% (binding; competition with immobilised ligand; 1 µM).
With `O=C(c1ccc(Nc2ncc(Cl)c(-c3ccc(Cl)s3)n2)cc1)N1CCC(N2CCCC2)CC1` the remaining binding was 87% (binding; competition with immobilised ligand; 1 µM).
`CN(CCCC(F)(F)F)c1nccc(-c2cnn3ncccc23)n1` has a remaining binding of 86% (binding; 1 µM).
For `CSc1cccnc1N1CCN(Cc2nc3ccccc3[nH]2)CC1`, the remaining binding was 95% (cell-free assay; competition with immobilised ligand; 1 µM).
`O=C(NCC1CCOCC1)c1n[nH]cc1NC(=O)c1c(F)cccc1F` gave a remaining binding of 92% (binding; competition with immobilised ligand; 1 µM).
`CN(C)c1nccc(-c2cnc3ncccn23)n1` has a remaining binding of 100% (binding; 1 µM).
For `Nc1ncc2c(n1)-c1c([nH]c3ccc(C#CC4CC4)cc13)CCCC2`, the remaining binding was 93% (binding; competition with immobilised ligand; 1 µM).
With `C[C@H]1CCN(c2nccc(-c3cnn4ncccc34)n2)C1` the remaining binding was 64% (binding; 1 µM).
With `CCN1CCN(Cc2ccc(C(=O)Nc3ccc(C)c(Oc4ccc5c(c4)CC(=O)N5)c3)cc2C(F)(F)F)CC1` the remaining binding was 52% (binding; competition with immobilised ligand; 1 µM).
`COCCOc1nc(-c2ccc(Cl)nc2)nc2c1CN(C(=O)c1ncn3ccccc13)CC2` has a remaining binding of 73% (cell-free assay; competition with immobilised ligand; 0.1 µM).
With `C[C@@H](c1ccc(-n2cnc3c(N)ncnc32)cc1)N1CCc2nn(C)c(Cc3ccccc3)c2C1=O` the remaining binding was 100% (binding; competition with immobilised ligand; 0.1 µM).
The remaining binding of `FC(F)(F)Oc1cccc(-c2cnc3ccc(-c4ccncc4)nn23)c1` is reported as 93% (cell-free assay; competition with immobilised ligand; 5 µM).
For `CN(C)c1ncc(F)c(-c2cnn3ncccc23)n1`, the remaining binding was 100% (binding; 1 µM).
For `O=C(c1ccc(Nc2nccc(-c3cc4ccccc4s3)n2)cc1)N1CCC(N2CCCC2)CC1`, the remaining binding was 97% (binding; competition with immobilised ligand; 1 µM).
`CNC(=O)Nc1ccc2c(c1)[C@@]1(CC2)OC(=O)N(CC(=O)N(Cc2ccc(F)cc2)[C@@H](C)C(F)(F)F)C1=O` has a remaining binding of 100% (cell-free assay; competition with immobilised ligand; 1 µM).
For `Cc1ccc(-n2nc(C(C)(C)C)cc2NC(=O)Nc2ccc(-n3c(N)c(C(N)=O)c4nc5ccccc5nc43)cc2)cc1`, the remaining binding was 0.85% (cell-free assay; competition with immobilised ligand; 1 µM).
`COc1cc(-c2cn(C3CCc4c(F)cccc4N(CC(F)(F)F)C3=O)nn2)ccc1-n1cnc(C)c1` (stereo not drawn) has a remaining binding of 100% (cell-free assay; competition with immobilised ligand; 1 µM).
`Cc1cnc(Nc2ccc(C(=O)N3CCC(N4CCCC4)CC3)cc2)nc1-c1cc2ccccc2s1` has a remaining binding of 78% (binding; competition with immobilised ligand; 1 µM).
`CC1CCCN1c1nccc(-c2cnn3ncccc23)n1` (stereo not drawn) gave a remaining binding of 84% (binding; 1 µM).
`O=C(Nc1cnc(Oc2ccc(F)cc2)nc1)N1CCc2ncccc2[C@@H]1c1ccc(F)cc1` has a remaining binding of 82% (cell-free assay; competition with immobilised ligand; 1 µM).
`CN(C)c1nccc(-c2cnn3ncccc23)n1` has a remaining binding of 83% (binding; 1 µM).
The remaining binding of `O=c1nc(-c2ccccn2)sc2ccccc12` is reported as 100% (cell-free assay; competition with immobilised ligand; 1 µM).
